From ChEMBL document CHEMBL4613231 (Bioorg Med Chem, 2020)

Key:
[1] = target: T1, Tyrosyl-DNA phosphodiesterase 1 (Homo sapiens, UniProt Q9NUW8); test: Inhibition of TDP1 (unknown origin) using 5'-(5,6 FAM-AAC GTC AGG GTC TTC C- BHQ1)-3' as substrate measured for every 1 min by fluorescence based assay
Procedure, shortened: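 TDP1 buffer (50 mM Tris-HCl pH 8.0, 50 mM NaCl, 7 mM β-mercaptoethanol) with FAM/BHQ1 quenched biosensor at 50 nM final and inhibitor over a concentration range. Started by adding TDP1 (1.5 nM), 26 °C, fluorescence (Ex485/Em520) read every 1 min. Linear-phase slope compared with DMSO control, IC50 taken from concentration-response curves, at least three independent experiments.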

[2] = (§1) Cytotoxicity against human T98G cells assessed as reduction in cell viability after 72 hrs by MTT assay; assay type: cell-based; details: T98G cells
Procedure, shortened: (§2)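 Cells plated at ~2000 per well, grown 24h at 37 °C in IMDM (5% CO2), then exposed to compounds at 1, 5, 20 and 100 µM for 72h. Viable cells quantified by colorimetric MTT test; CC50 taken as mean of three independent experiments.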

[3] = (§3) Cytotoxicity against human MCF7 cells assessed as reduction in cell viability after 72 hrs by MTT assay; assay type: cell-based; details: MCF7 cells; procedure, shortened: as §2
WI-38 [4] = test: Cytotoxicity against human WI38 cells at 1 uM after 72 hrs in presence of topotecan by MTT assay; assay type: cell-based; details: wi-38, 72 h
[5] = (§4) Cytotoxicity against human WI38 cells assessed as reduction in cell viability after 72 hrs by MTT assay; assay type: cell-based, WI-38; details: WI-38 cells; procedure, shortened: as §2
T98G [6] = test: Cytotoxicity against human T98G cells at 1 uM after 72 hrs in presence of topotecan by MTT assay; assay type: cell-based
MCF7 = test: as §3; assay type: cell-based; details: mcf7, 72 h; procedure, shortened: as §2
A549 = test: Cytotoxicity against human A549 cells assessed as reduction in cell viability after 72 hrs by MTT assay; assay type: cell-based; details: a549, 72 h; procedure, shortened: as §2
WI-38 [7] = test: as §4; assay type: cell-based; details: wi-38, 72 h; procedure, shortened: as §2
T98G [8] = test: as §1; assay type: cell-based; details: t98g, 72 h; procedure, shortened: as §2
[9] = target: T1, Tyrosyl-DNA phosphodiesterase 1; test: Inhibition of TDP1 (unknown origin) using 5'-(5,6 FAM-AAC GTC AGG GTC TTC C- BHQ1)-3' as substrate measured after 20 mins by gel-based assay
Procedure, shortened: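 Reaction (200 μL) in TDP1 buffer (50 mM Tris-HCl pH 8.0, 50 mM NaCl, 7 mM β-mercaptoethanol) with FAM/BHQ1 biosensor oligo at 50 nM final and inhibitor at various concentrations. Started with TDP1 at 1.5 nM final, run 20 min at room temperature, stopped with loading buffer. Products separated by denaturing PAGE, scanned and quantified, and IC50 derived.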

T1 sequence (Q9NUW8 whole entry): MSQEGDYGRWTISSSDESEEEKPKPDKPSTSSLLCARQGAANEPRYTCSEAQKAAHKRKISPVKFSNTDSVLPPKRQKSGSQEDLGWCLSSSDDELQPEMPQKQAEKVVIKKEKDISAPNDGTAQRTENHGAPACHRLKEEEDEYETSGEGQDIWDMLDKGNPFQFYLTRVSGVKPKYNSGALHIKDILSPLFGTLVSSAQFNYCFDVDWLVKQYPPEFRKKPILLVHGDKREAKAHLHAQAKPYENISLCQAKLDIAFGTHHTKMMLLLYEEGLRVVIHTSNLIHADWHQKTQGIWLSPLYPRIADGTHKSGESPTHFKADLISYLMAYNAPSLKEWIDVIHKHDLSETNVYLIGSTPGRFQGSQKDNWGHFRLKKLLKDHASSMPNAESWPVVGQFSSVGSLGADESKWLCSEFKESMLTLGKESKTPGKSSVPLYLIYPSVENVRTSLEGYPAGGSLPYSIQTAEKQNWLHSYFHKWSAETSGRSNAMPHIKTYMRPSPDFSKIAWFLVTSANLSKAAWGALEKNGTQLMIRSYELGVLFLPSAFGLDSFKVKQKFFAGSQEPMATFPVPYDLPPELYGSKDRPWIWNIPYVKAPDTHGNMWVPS

Row | Structure (SMILES) | IC50 [1] [µM] | also measured
1 | CC(C)OCCCNC(=O)c1cc2c([nH]c3ccccc32)c(-c2ccc3c(c2)OCO3)n1 | 3.1 | –
2 | Cc1c(CC(=O)NC(Cc2ccc(Cl)cc2)C(=O)O)c(=O)oc2c(C)c3occ(-c4ccc(F)cc4)c3cc12 (configuration not stated) | 0.85 | –
3 | O=C(NCCc1c[nH]c2ccccc12)c1cc2c([nH]c3ccccc32)c(-c2ccc3c(c2)OCO3)n1 | 0.98 | –
4 | Cc1c(CCC(=O)N[C@@H](CSCc2ccccc2)C(=O)O)c(=O)oc2cc3oc4c(c3cc12)CCCC4 | 15.4 | –
5 | O=c1cc(-c2cc3ccccc3oc2=O)c2ccc(OCc3cccc4ccccc34)cc2o1 | 0.27 | –
6 | O=c1cc(-c2cc3ccccc3oc2=O)c2ccc(OCc3ccccc3Cl)cc2o1 | 0.28 | CC50 at 72 h [2]: 16 µM
7 | O=C(NCCC1=CCCCC1)c1cc2c([nH]c3ccccc32)c(-c2ccc3c(c2)OCO3)n1 | 1.3 | –
8 | CCCc1cc(=O)oc2c(C)c(OCC(=O)NC(Cc3c[nH]c4ccc(O)cc34)C(=O)O)ccc12 (configuration not stated) | 5.6 | –
9 | Cc1c(Cc2ccccc2)c(=O)oc2cc(OCC(=O)N[C@@H](CSCc3ccccc3)C(=O)O)ccc12 | 3.5 | –
10 | COc1cccc2cc(-c3cc(=O)oc4c(C)c(OCc5ccc(Cl)cc5)ccc34)c(=O)oc12 | 0.36 | CC50 at 72 h [3]: 17 µM; Activity (WI-38 [4]): Toxic; CC50 at 72 h [5]: 60 µM; CC50 at 72 h [2]: 16 µM; Activity (T98G [6]): Toxic
11 | Cc1oc2c(C)c3oc(=O)c(CC(=O)NCC(=O)O)c(C)c3cc2c1-c1ccccc1 | > 100 | –
12 | COc1cccc2cc(-c3cc(=O)oc4cc(OCC(C)=O)ccc34)c(=O)oc12 | 7.6 | –
13 | O=C(COc1cc2oc(=O)cc(-c3ccccc3)c2cc1Cl)NC[C@H]1CC[C@H](C(=O)O)CC1 | > 100 | –
14 | O=c1cc(-c2cc3ccccc3oc2=O)c2ccc(OCc3c(Cl)cccc3Cl)cc2o1 | 0.099 | Activity (MCF7): Non-Toxic; Activity (WI-38 [4]): Toxic; Activity (A549): Non-Toxic; Activity (WI-38 [7]): Non-Toxic; Activity (T98G [8]): Non-Toxic; Activity (T98G [6]): Toxic
15 | Cc1c(CC(=O)N[C@@H](CSCc2ccccc2)C(=O)O)c(=O)oc2c(C)c3occ(-c4ccc(F)cc4)c3cc12 | 1.06 | CC50 at 72 h [3]: 80 µM; IC50 [9]: 1.75 µM; CC50 at 72 h [2]: 66 µM
16 | COc1ccc(-c2cc(=O)oc3cc(OCC(=O)N[C@H](C(=O)O)c4ccccc4)ccc23)cc1 | 12.9 | –
17 | CC(C)C[C@H](N)C(=O)N1CCC(C(=O)N[C@@H](Cc2ccccc2)C(=O)NCc2ccccc2F)CC1 | > 100 | –
